Reference: ChEMBL document CHEMBL1143294, “Synthesis and antifungal activity of 1,2,3-triazole containing fluconazole analogues” (Bioorg Med Chem Lett, 2009)
Converted amounts (≈) assume the structure as drawn.

Legend:
[1] = tested on: Candida albicans; assay: Antimicrobial activity against Candida albicans by broth microdilution method; type: functional, organism-based
Method in brief: (§1)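 Standard broth microdilution following NCCLS guidelines. MIC and IC50 values were determined.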

[2] = tested on: Cryptococcus neoformans; assay: Antimicrobial activity against Cryptococcus neoformans by broth microdilution method; type: functional, organism-based; method in brief: as §1
[3] = tested on: Sporothrix schenckii; assay: Antimicrobial activity against Sporothrix schenckii by broth microdilution method; type: functional, organism-based; method in brief: as §1
[4] = tested on: Trichophyton mentagrophytes; assay: Antimicrobial activity against Trichophyton mentagrophytes by broth microdilution method; type: functional, organism-based; method in brief: as §1
[5] = tested on: Aspergillus fumigatus; assay: Antimicrobial activity against Aspergillus fumigatus by broth microdilution method; type: functional, organism-based; method in brief: as §1
[6] = tested on: Candida parapsilosis; assay: Antimicrobial activity against Candida parapsilosis ATCC 22019 by broth microdilution method; type: functional, organism-based; conditions: Lodderomyces parapsilosis; method in brief: as §1
[7] = Cytotoxicity against human Hep3B cells at 0.001 mg/ml; type: cell-based; conditions: hep 3b2
Method in brief: (§2)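 Antiproliferative assay in human hepatocellular carcinoma Hep3B and human epithelial carcinoma A431 cells. Compounds were tested across 0.001–1 mg/ml.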

[8] = tested on: A-431; assay: Cytotoxicity against human A431 cells at 1 mg/ml; type: cell-based; method in brief: as §2
[9] = tested on: A-431; assay: Cytotoxicity against human A431 cells at 1 mg/ml
[10] = Cytotoxicity against human Hep3B cells at 0.001 mg/ml; conditions: hep 3b2
[11] = tested on: Candida albicans; assay: Antimicrobial activity against Candida albicans infected Swiss mouse assessed as reduction of kidney fungal load at 50 mg/kg, po administered once daily for 7 days measured after 9 days; type: functional; parameters: scale not given: the % may be the effect or the level left
Method in brief: (§3)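 Swiss mice received an intravenous Candida albicans challenge, with five mice per group. Test agent was given orally in PEG 200 once a day for 7 days. Mice were sacrificed on day 9, and kidney fungal burden was counted as CFU/g tissue. Results are expressed as % reduction in CFU relative to the untreated control group.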

[12] = tested on: Candida albicans; assay: Antimicrobial activity against Candida albicans infected Swiss mouse assessed as reduction of kidney fungal load at 25 mg/kg, po administered once daily for 7 days measured after 9 days; type: functional; parameters: scale not given: the % may be the effect or the level left; method in brief: as §3
[13] = Cytotoxicity against human Hep3B cells; conditions: hep 3b2
[14] = tested on: A-431; assay: Cytotoxicity against human A431 cells at 0.001 mg/ml; type: cell-based; method in brief: as §2

| SMILES | IC50 [1] [µg/mL] | MIC [1] [µg/mL] | IC50 [2] [µg/mL] | MIC [2] [µg/mL] | IC50 [3] [µg/mL] | MIC [3] [µg/mL] | IC50 [4] [µg/mL] | MIC [4] [µg/mL] | IC50 [5] [µg/mL] | MIC [5] [µg/mL] | IC50 [6] [µg/mL] | MIC [6] [µg/mL] | Activity [7] | Activity [8] | Activity [9] | Activity [10] | Activity [11] [%] | Activity [12] [%] | Activity [13] | Activity [14] |
| --- | --- | --- | --- | --- | --- | --- | --- | --- | --- | --- | --- | --- | --- | --- | --- | --- | --- | --- | --- | --- |
| OC(Cc1c[nH]nn1)(Cn1cncn1)c1ccc(F)cc1F (configuration not stated) | 2.74 (≈ 8.95 µM) | 3.16 (≈ 10.3 µM) | 0.69 (≈ 2.25 µM) | 3.12 (≈ 10.2 µM) | 4.43 (≈ 14.5 µM) | 12.4 (≈ 40.5 µM) | 47 (≈ 153 µM) | 49 (≈ 160 µM) | > 50 | > 50 | 16.8 (≈ 55 µM) | 29.1 (≈ 95 µM) | – | – | – | – | – | – | – | – |
| C[C@@H]1[C@H](O)[C@@H](C)/C=C/C=C/C=C/C=C/C=C/C=C/C=C/[C@H](O[C@@H]2O[C@H](C)[C@@H](O)[C@H](N)[C@@H]2O)C[C@@H]2O[C@](O)(C[C@@H](O)C[C@@H](O)[C@H](O)CC[C@@H](O)C[C@@H](O)CC(=O)O[C@H]1C)C[C@H](O)[C@H]2C(=O)O [AMPHOTERICIN B] | – | 0.12 (≈ 0.13 µM) | – | 0.06 (≈ 0.0649 µM) | – | 0.12 (≈ 0.13 µM) | 0.02 (≈ 0.0216 µM) | 0.12 (≈ 0.13 µM) | – | 0.5 (≈ 0.541 µM) | – | 0.12 (≈ 0.13 µM) | Non-toxic | Toxic | Toxic | Non-toxic | – | – | – | – |
| OC(Cn1cncn1)(Cn1ccnn1)c1ccc(F)cc1F (configuration not stated) | 0.72 (≈ 2.35 µM) | 1.48 (≈ 4.83 µM) | 0.03 (≈ 0.098 µM) | 0.78 (≈ 2.55 µM) | 5.77 (≈ 18.8 µM) | 10.6 (≈ 34.7 µM) | 6.45 (≈ 21.1 µM) | 12.2 (≈ 39.7 µM) | > 50 | > 50 | 6.83 (≈ 22.3 µM) | 12.8 (≈ 41.9 µM) | – | – | – | – | – | – | – | – |
| CCCCCCCCn1cc(CC(O)(Cn2cncn2)c2ccc(F)cc2F)nn1 (configuration not stated) | 0.001 (≈ 0.00239 µM) | 0.002 (≈ 0.00478 µM) | < 0.006 | 0.002 (≈ 0.00478 µM) | 0.008 (≈ 0.0191 µM) | 0.036 (≈ 0.086 µM) | 0.249 (≈ 0.595 µM) | 0.48 (≈ 1.15 µM) | 0.8 (≈ 1.91 µM) | 1.12 (≈ 2.68 µM) | 0.002 (≈ 0.00478 µM) | 0.01 (≈ 0.0239 µM) | Non-toxic | Toxic | – | – | 97.4 | 41.2 | Non-toxic | – |
| C[C@H](CCC(=O)OCc1cn(CC(O)(Cn2cncn2)c2ccc(F)cc2F)nn1)[C@H]1CC[C@H]2[C@@H]3[C@H](O)C[C@@H]4C[C@H](O)CC[C@]4(C)[C@H]3C[C@H](O)[C@]12C (some centres not stated) | 0.35 (≈ 0.482 µM) | 0.442 (≈ 0.608 µM) | 0.03 (≈ 0.0413 µM) | 0.19 (≈ 0.261 µM) | 11.3 (≈ 15.5 µM) | 12.6 (≈ 17.3 µM) | 8.9 (≈ 12.2 µM) | 18.4 (≈ 25.3 µM) | 31.2 (≈ 43 µM) | > 50 | 2.93 (≈ 4.03 µM) | 5.15 (≈ 7.09 µM) | Non-toxic | Toxic | Toxic | Non-toxic | – | – | – | – |
| C[C@H](CCC(=O)OCc1cn(CC(O)(Cn2cncn2)c2ccc(F)cc2F)nn1)[C@H]1CC[C@H]2[C@@H]3CC[C@@H]4C[C@H](O)CC[C@]4(C)[C@H]3C[C@H](O)[C@]12C (some centres not stated) | < 0.001 | < 0.001 | < 0.001 | 0.01 (≈ 0.0141 µM) | 0.76 (≈ 1.07 µM) | 0.84 (≈ 1.18 µM) | 46.5 (≈ 65.4 µM) | > 50 | 6.24 (≈ 8.78 µM) | > 50 | 0.38 (≈ 0.535 µM) | 0.396 (≈ 0.557 µM) | Non-toxic | Toxic | Toxic | – | 38.2 | – | Non-toxic | – |
| OC(Cn1cncn1)(Cn1cncn1)c1ccc(F)cc1F [FLUCONAZOLE] | – | 0.5 (≈ 1.63 µM) | 0.45 (≈ 1.47 µM) | 1 (≈ 3.27 µM) | – | 2 (≈ 6.53 µM) | 0.6 (≈ 1.96 µM) | 1 (≈ 3.27 µM) | – | 2 (≈ 6.53 µM) | – | 1 (≈ 3.27 µM) | Non-toxic | Toxic | – | Non-toxic | – | – | – | Toxic |
| CC(=O)N1CCN(c2ccc(OCC3COC(Cn4ccnc4)(c4ccc(Cl)cc4Cl)O3)cc2)CC1 (configuration not stated) [KETOCONAZOLE] | 0.001 (≈ 0.00188 µM) | 0.002 (≈ 0.00376 µM) | 0.001 (≈ 0.00188 µM) | 0.001 (≈ 0.00188 µM) | 0.026 (≈ 0.0489 µM) | 0.031 (≈ 0.0583 µM) | 2.12 (≈ 3.99 µM) | 4 (≈ 7.53 µM) | 0.008 (≈ 0.0151 µM) | 2 (≈ 3.76 µM) | 0.024 (≈ 0.0452 µM) | 0.031 (≈ 0.0583 µM) | Non-toxic | Toxic | Toxic | Non-toxic | – | – | – | – |
| CCCCCCc1cn(CC(O)(Cn2cncn2)c2ccc(F)cc2F)nn1 (configuration not stated) | 0.018 (≈ 0.0461 µM) | 0.032 (≈ 0.082 µM) | < 0.01 | 0.02 (≈ 0.0512 µM) | 0.043 (≈ 0.11 µM) | 0.14 (≈ 0.359 µM) | 2.46 (≈ 6.3 µM) | 6.72 (≈ 17.2 µM) | 5 (≈ 12.8 µM) | 6.9 (≈ 17.7 µM) | 0.12 (≈ 0.307 µM) | 0.39 (≈ 0.999 µM) | Non-toxic | Toxic | Toxic | – | 95 | – | Non-toxic | – |
| C[Si](C)(C)c1cn(CC(O)(Cn2cncn2)c2ccc(F)cc2F)nn1 (configuration not stated) | 3.04 (≈ 8.03 µM) | 3.26 (≈ 8.61 µM) | 1.01 (≈ 2.67 µM) | 1.56 (≈ 4.12 µM) | 3.11 (≈ 8.22 µM) | 3.16 (≈ 8.35 µM) | 8.57 (≈ 22.6 µM) | 15.6 (≈ 41.1 µM) | 43.2 (≈ 114 µM) | 49.8 (≈ 132 µM) | 33.1 (≈ 87.5 µM) | 44.5 (≈ 118 µM) | – | – | – | – | – | – | – | – |
